Bioassay records deposited in PubChem by The Scripps Research Institute Molecular Screening Center.
Hits are enriched below; roughly 2.4% of the tested compounds scored in any of these assays.
NPY-Y2 PAM-ag – human NPY-Y2 potentiation or agonism, primary screen; AID 1359; cells expressing NPY-Y2, potentiator/agonist read-out; activation, % at 3.6 µM; 220,000 compounds, 0.45% hits; in the data active = activation above about 27%;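 also: cells stimulated with NPY near EC25 plus isoproterenol at EC100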
NPY1 pot ag – potentiators or agonists of human neuropeptide Y receptor Y1; P25929; NPY-Y1 expressing cells, potentiator/agonist activation; activation, % at 3.6 µM; 220,000 compounds, 0.37% hits; AID 1304; in the data active = activation above about 33%, passing the limit was not always enough;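 also: cells stimulated with NPY at EC10 then isoproterenol at EC100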
NPY Y2 blocker – antagonists of human neuropeptide Y receptor Y2. inhibition, % at 2.7 µM. 140,000 compounds, 0.99% hits. P49146. NPY-Y2 expressing cells, antagonist mode. AID 793; in the data active = inhibition above about 17%
S1P4 antagonist – blocks the human S1P4 receptor | S1P4-expressing cells, antagonist mode, reporter read-out | inhibition, % at 4.98 µM | 220,000 compounds, 0.26% hits | AID 1510; in the data active = inhibition above about 29%
NPY-Y1 antag – NPY-Y1 (human) receptor antagonism. HEK293-CNG Y1 cells, membrane potential fluorescence; NPY at EC95, then isoproterenol. inhibition, % at 3.6 µM. P25929. AID 1040. 200,000 compounds, 1% hits;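 active = inhibition above the campaign mean inhibition of all tested compounds plus 3 SD, cut at about 20% in these data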
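System: HEK293 cells with Y1 receptor plus CNG channel / Probe or stimulus: NPY 25 nM then isoproterenol 1 µM plus Ro 20-1724 25 µM / Compound: one concentration, 3.6 µM, in 0.4% DMSO / Schedule: compound incubation 1 h at room temperature, readout 45 min post-stimulation / Measured by: membrane potential fluorescence / Read-out: % inhibition of NPY effect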
S1P4 ag – activates the human S1P4 receptor; S1P4-expressing cell line, agonist reporter assay; 220,000 compounds, 0.35% hits; AID 1509; activation, % at 4.98 µM; in the data active = activation above about 11%
S1P4 ag conf – human S1P4 agonism, confirmation; activation, % at 4.98 µM; shares compounds with S1P4 ag; S1P4 agonist cell-based reporter assay; 740 compounds, 7% hits; AID 1523; in the data active = activation above about 12%
S1P1 ag – activates human S1P1, counter-screen for S1P4 agonists; shares compounds with S1P4 ag; S1P1 agonist cell-based assay, activation; activation, % at 4.98 µM; 740 compounds, 4% hits; in the data active = activation above about 21%
Target sequence (P21453 whole entry, looked up): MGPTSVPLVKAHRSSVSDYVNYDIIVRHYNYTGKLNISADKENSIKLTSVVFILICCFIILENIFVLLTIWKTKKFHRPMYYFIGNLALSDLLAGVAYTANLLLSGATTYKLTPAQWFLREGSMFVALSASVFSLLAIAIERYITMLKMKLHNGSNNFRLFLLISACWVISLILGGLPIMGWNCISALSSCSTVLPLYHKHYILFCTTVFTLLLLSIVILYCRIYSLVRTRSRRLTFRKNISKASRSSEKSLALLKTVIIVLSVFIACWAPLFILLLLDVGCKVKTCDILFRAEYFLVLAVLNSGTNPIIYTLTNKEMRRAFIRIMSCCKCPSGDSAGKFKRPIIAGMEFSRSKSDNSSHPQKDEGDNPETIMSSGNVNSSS
Of the large screens only hits and unclear results are named; the others gave an inactive call (follow-up assays come after a bar, where shown).

O=C(COC(=O)/C=C/c1ccccc1)Nc1ccccc1Br	none
CC(=O)NCCCc1nc2ccccc2n1Cc1c(F)cccc1Cl	S1P4 ag 52 (no result: NPY Y2 blocker, NPY-Y1 antag) | S1P4 ag conf inactive | S1P1 ag inactive
COc1ccc(C)cc1NC(=O)c1ccc2c(SCC(=O)O)c3c(nc2c1)CCCC3	S1P4 ag 45 (no result: NPY Y2 blocker, NPY-Y1 antag) | S1P4 ag conf inactive | S1P1 ag inactive
c1ccc(C2=Nn3c(nnc3-c3n[nH]c4c3CCC4)SC2)cc1	none
CCOC(=O)CSc1ccc(-c2nc3ccccc3[nH]2)cn1	S1P4 ag 19 | S1P4 ag conf inactive | S1P1 ag inactive
Cc1ccc(OCC(O)Cn2c(=N)n(CCN3CCOCC3)c3ccccc32)cc1 (configuration not stated)	none
CCCN(CCC)S(=O)(=O)c1ccc(C(=O)Nc2nc3c(s2)CCc2ccccc2-3)cc1	S1P4 ag 29 | S1P4 ag conf inactive | S1P1 ag inactive
CCOC(=O)Cn1nc(-c2ccc(C)cc2)c2ccccc2c1=O	none (no result: NPY Y2 blocker)
CNC(=O)c1[nH]cnc1C(=O)N[C@@H](Cc1ccccc1)C(=O)OCc1ccccc1	S1P4 ag 23 (no result: NPY Y2 blocker) | S1P4 ag conf 56 | S1P1 ag 38
Cc1cnc(C)c(N2CCN(Cc3nc(-c4ccccc4)no3)CC2)n1	none (no result: NPY Y2 blocker)
S=C(Nc1ccc(Nc2ccccc2)cc1)NN1CCOCC1	none (no result: NPY Y2 blocker, NPY-Y1 antag)
COc1ccc(-c2nnc(SC(C)C(=O)Nc3cccc(Cl)c3)o2)cc1 (configuration not stated)	none
CCOC(=O)c1nc(NCCc2ccccc2)sc1C	S1P4 ag 30 (no result: NPY Y2 blocker) | S1P4 ag conf inactive | S1P1 ag inactive
O=C(Nc1nc(-c2ccc(Cl)s2)cs1)c1ccncc1	none
CCN(CC)S(=O)(=O)c1ccc(C(=O)NNc2nc(-c3ccccc3)c3cc(Br)ccc3n2)cc1	S1P4 ag 13 | S1P4 ag conf inactive | S1P1 ag inactive
CCOC(=O)c1ccc(NC(=O)CCc2nc(-c3ccccc3Cl)no2)cc1	S1P4 ag 12 | S1P4 ag conf inactive | S1P1 ag inactive
CCN(Cc1ccncc1)C(=O)c1ccccc1NS(=O)(=O)c1ccc(F)cc1	none (no result: NPY Y2 blocker)
CCc1cccc(CC)c1NC(=O)COC(=O)c1ccc2c(c1)S(=O)(=O)c1ccccc1C2=O	S1P4 ag 12 | S1P4 ag conf inactive | S1P1 ag inactive
CCOC(=O)CC1C(=O)NCCN1S(=O)(=O)c1ccc(Br)cc1 (configuration not stated)	S1P4 ag 11 (no result: NPY Y2 blocker) | S1P4 ag conf inactive | S1P1 ag inactive
Cn1cnnc1SCC(=O)c1c(N)n(Cc2ccccc2)c(=O)n(C)c1=O	none (no result: NPY Y2 blocker)
Cc1nn(Cc2nnc(SCC(=O)Nc3cccc(C(F)(F)F)c3)n2C)c(C)c1[N+](=O)[O-]	S1P4 ag 56 (no result: NPY Y2 blocker, NPY-Y1 antag) | S1P4 ag conf inactive | S1P1 ag inactive
CC(OC(=O)c1ccc2c(=O)n3c(nc2c1)CCCCC3)C(=O)Nc1ncc(Cl)cc1Cl (configuration not stated)	S1P4 ag 11 | S1P4 ag conf inactive | S1P1 ag inactive
CCN(C(=S)Nc1ccc(C(C)=O)cc1)C1CCCCC1	S1P4 ag 42 (no result: NPY Y2 blocker) | S1P4 ag conf inactive | S1P1 ag inactive
COc1ccccc1NC(=O)c1c(NC(=O)c2ccco2)sc2c1CCC2	S1P4 ag 14 | S1P4 ag conf inactive | S1P1 ag inactive
Cc1cccc(OCC(=O)Nc2ncn[nH]2)c1C	S1P4 ag 24 (no result: NPY Y2 blocker, NPY-Y1 antag) | S1P4 ag conf inactive | S1P1 ag inactive
CC(C)c1ccc(/C=N/NC(=O)c2nnn(-c3nonc3N)c2CSC2=NCCS2)cc1	none
COc1cc(CC(=O)OCC(=O)Nc2cccc([N+](=O)[O-])c2)cc(OC)c1OC	none
COC(=O)C(C)(C)ONC(=O)Nc1ccccc1	S1P4 ag 194 | S1P4 ag conf inactive | S1P1 ag inactive
COc1ccccc1/C=C(/CC(=O)NCc1ccc(F)cc1)c1nc2ccccc2s1	S1P4 ag 63 | S1P4 ag conf inactive | S1P1 ag inactive
COC(=O)[C@@]1(Cc2ccc(OC)cc2)[C@H]2c3cc(C(=O)N(C)C)n(CCc4ccc(OC)c(Br)c4)c3C[C@H]2CN1C(=O)c1ccccc1	none
O=C(Nc1ccc(Cl)cc1)c1csc(-c2ccncc2)n1	none (no result: NPY Y2 blocker)
COc1cccc(OCC(=O)NNC(=O)Cc2cccs2)c1	none
CCOc1ccccc1N=c1oc2cc(O)ccc2cc1C(=O)NCC1CCCO1 (configuration not stated)	NPY Y2 blocker 25, NPY-Y1 antag 36, S1P4 ag 61 | S1P4 ag conf inactive | S1P1 ag inactive
O=C(NC1CC1)c1cc2c(F)cccc2s1	none (no result: NPY Y2 blocker)
CSc1nc(N)c(C#N)c(-c2ccc(Cl)cc2)c1C#N	S1P4 ag 11 | S1P4 ag conf inactive | S1P1 ag inactive
CCNC(=S)N(CCc1cccc(C)c1)Cc1cc2cc(OC)c(OC)cc2[nH]c1=O	S1P4 ag 51 | S1P4 ag conf inactive | S1P1 ag inactive
CCC1(C(=O)OC)CCc2c(cc(OC)c3ccccc23)C1=O (configuration not stated)	S1P4 ag 13 (no result: NPY Y2 blocker, NPY-Y1 antag) | S1P4 ag conf inactive | S1P1 ag inactive
COc1ccccc1-c1c(C)oc2c(CN3CCN(CCO)CC3)c(O)ccc2c1=O	none
C/C(N)=C(/C#N)C(=O)COC(=O)c1ccccc1Oc1ccccc1	none (no result: NPY Y2 blocker)
O=S(=O)(CCNCc1cccs1)c1ccc(Cl)cc1	S1P4 ag 36 (no result: NPY Y2 blocker, NPY-Y1 antag) | S1P4 ag conf inactive | S1P1 ag inactive
COc1ccc(C(=O)COc2ccc(C)cc2NC(C)=O)cc1	none (no result: NPY Y2 blocker, NPY-Y1 antag)
CCOC(=O)C1=C(C)NC(=O)NC1c1ccc(N2CCC(c3ccccc3)=N2)cc1 (configuration not stated)	S1P4 ag 15 (no result: NPY Y2 blocker) | S1P4 ag conf inactive | S1P1 ag inactive
CC(C)CCNC(=O)C(=O)NC1CCCC1	S1P4 ag 57 | S1P4 ag conf inactive | S1P1 ag inactive
Cc1ccc(C(=O)Nc2ncc(Cc3ccccc3)s2)o1	none
C/C(CC(=O)Nc1ccc(Br)cc1)=N\NC(=O)Cc1csc(N)n1	S1P4 ag 101 (no result: NPY Y2 blocker, NPY-Y1 antag) | S1P4 ag conf inactive | S1P1 ag inactive
COc1ccc(C(=O)Nc2cccc3cccnc23)cc1OC	none
CCOC(=O)C(C(C)C)C(N)Cc1ccc(F)cc1 (configuration not stated)	none (no result: NPY Y2 blocker)
CC(N)=Nc1ccc([N+](=O)[O-])cc1	none
CCOC(=O)C1(CC2CCCCO2)CCN(S(=O)(=O)c2cc(C)cs2)CC1 (configuration not stated)	none (no result: NPY Y2 blocker)
Cc1ccoc1C(=O)N1CCCCC1C(=O)O (configuration not stated)	none (no result: NPY Y2 blocker)
Cc1nc([N+](=O)[O-])cn1-c1nc2ccccn2c1[N+](=O)[O-]	none (no result: NPY Y2 blocker, NPY-Y1 antag)
